# Measured values from different studies.
# Organism: Escherichia coli
# Effect on: microbial killing
SMILES,method,cells,strain,time,MBC
COc1cc(Cc2cnc(N)nc2N)cc(OC)c1OC,broth dilution,,,48 h,> 32 µg/mL
N#CC(=Cc1ccccc1O)C1=NC(=O)C(=Cc2cn(-c3ccccc3)nc2-c2ccccc2)S1,broth dilution,,,,0.5 µg/mL
CCn1cc(C(=O)O)c(=O)c2cc(F)c(N3CCNCC3)cc21,broth dilution,ATCC 8739,ATCC8739,,1 µM
O=c1[nH]cc(F)c(=O)[nH]1,broth dilution,,,48 h,> 32 µg/mL
CN[C@H](CC(C)C)C(=O)N[C@H]1C(=O)N[C@@H](CC(N)=O)C(=O)N[C@H]2C(=O)N[C@H]3C(=O)N[C@H](C(=O)N[C@H](C(=O)O)c4cc(O)cc(O)c4-c4cc3ccc4O)[C@H](O)c3ccc(c(Cl)c3)Oc3cc2cc(c3O[C@@H]2O[C@H](CO)[C@@H](O)[C@H](O)[C@H]2O[C@H]2C[C@](C)(N)[C@H](O)[C@H](C)O2)Oc2ccc(cc2Cl)[C@H]1O,broth dilution,ATCC 8739,ATCC8739,,> 128 µM
COc1c(C)c(OC(=O)c2ccc(C)cc2)c(C)c(O)c1C(=O)/C=C/c1ccccc1,broth dilution,,ATCC25922,,> 5000 µg/mL
O=C(O)c1cn(C2CC2)c2cc(N3CCNCC3)c(F)cc2c1=O,broth dilution,,,,0.25 µg/mL
COc1c(C)c(OC(=O)c2ccccc2)c(C)c(O)c1C(=O)/C=C/c1ccccc1,broth dilution,,ATCC25922,,> 5000 µg/mL
N#CC(=Cc1cn(-c2ccccc2)nc1-c1ccccc1)C1=NC(=O)CS1,broth dilution,,,,0.25 µg/mL
CNC1=C([N+](=O)[O-])C2(C(=O)Nc3ccccc32)C2=C(O1)C(=O)c1ccccc1C2=O (stereo not drawn),,,ATCC25922,,≤ 500 µg/mL
COc1c(C)c(OC)c(C(=O)/C=C/c2ccccc2)c(OC)c1C,broth dilution,,ATCC25922,,> 5000 µg/mL
CO[C@H]1O[C@H](COC(c2ccccc2)(c2ccccc2)c2ccccc2)[C@@H](OC(=O)c2ccc(C(C)(C)C)cc2)[C@H](OC(=O)c2ccc(C(C)(C)C)cc2)[C@H]1OC(=O)c1ccc(C(C)(C)C)cc1,broth dilution,,,,16 µg/mL
